SMILES strings stand for the structures. The source made the active and inactive calls. The rule behind the calls is not given here.

Experiment [1] concerns the target T1, Ras-related C3 botulinum toxin substrate 1/T-lymphoma invasion and metastasis-inducing protein 1 (Homo sapiens, UniProt P63000+Q13009). The experiment in a line: Inhibition of Rac1-Tiam1 interaction in human smooth muscle cells assessed as reduction of PDGF-BB stimulated GTP bound Rac1 level at 10 uM preincubated for 4 hrs followed by PDGF-BB stimulation measured after 2 mins by G-LISA assay relative to control. Type of experiment: cell-based. The method, boiled down:
(§1)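 Cultured human aortic SMCs seeded at 2 × 10^5/35 mm dish in DMEM + 10% FCS, switched after 24 h to 0.4% FCS for 48 h. Compounds (DMSO stocks) added at 10 μM final for 4 h, then PDGF-BB 20 ng/mL for 2 min. Lysates analysed by G-LISA (RBD-coated plate, antibody/HRP detection) for Rac1–GTP or RhoA–GTP. Mean ± SD of triplicates.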

Experiment [2] has as its target Transforming protein RhoA (Homo sapiens) (UniProt P61586). The experiment in a line: Activation of RhoA in human smooth muscle cells assessed as PDGF-BB stimulated GTP bound protein level at 10 uM preincubated for 4 hrs followed by PDGF-BB stimulation measured after 2 mins by G-LISA assay. Type of experiment: cell-based. The method, boiled down: as §1
The target in experiment [3] is T1, Ras-related C3 botulinum toxin substrate 1/T-lymphoma invasion and metastasis-inducing protein 1. The experiment in a line: Inhibition of Rac1-Tiam1 interaction in human smooth muscle cells assessed as reduction of PDGF-BB stimulated GTP bound Rac1 level preincubated for 4 hrs followed by PDGF-BB stimulation measured after 2 mins by G-LISA assay. The class given is cell-based. The method, boiled down: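 SMCs serum-starved (0.4% FCS, 48 h) after seeding at 2 × 10^5/35 mm dish, treated 4 h with compound at 1, 2.5, 5 and 10 μM final, then stimulated with PDGF-BB 20 ng/mL for 2 min. Rac1–GTP in lysates read by G-LISA (Rac1-RBD plate, primary antibody plus HRP secondary). IC50 from concentration–response; triplicates, mean ± SD.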

Experiment [4] is filed under the species Homo sapiens. Description: Antimigratory activity against human smooth muscle cells assessed as inhibition of PDGF-BB-induced cell motility at 10 uM measured for 16 hrs by video microscopic analysis. The class given is functional, cell-based. A digest of the protocol:
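SMCs seeded at 2 × 10^4 per well of 24-well tray in DMEM + 10% FCS, moved to 0.4% FCS for 48 h. Compound added at 10 μM final together with PDGF-BB 20 ng/mL. Time-lapse video microscopy at 37 °C for 16 h; cells manually tracked and distance covered measured for 10 cells per condition from three independent experiments, mean ± SD.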

Chain of Transforming protein RhoA (Homo sapiens) (P61586 whole entry): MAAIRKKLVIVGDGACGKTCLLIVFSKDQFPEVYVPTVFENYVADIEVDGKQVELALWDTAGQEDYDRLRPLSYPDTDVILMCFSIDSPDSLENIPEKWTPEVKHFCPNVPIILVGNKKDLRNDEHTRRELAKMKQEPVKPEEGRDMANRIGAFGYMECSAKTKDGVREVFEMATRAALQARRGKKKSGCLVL

Consider `CCOC(=O)[C@@]1(N)[C@@H]2C[C@@H]([C@@H](c3cccc(Nc4ccc(N)cc4)c3)C2)[C@@H]1Sc1ccccc1` (relative stereo), for which, in experiment [1], the inhibition (commonly the drop in the measured response relative to a control, in per cent) was “Active”. Further, the result in experiment [2] was Active.
Consider `CCOC(=O)[C@]1(N)[C@@H]2C[C@@H](C[C@H]2c2cccc(Nc3ccc(N)cc3)c2)[C@H]1Sc1ccccc1` (relative stereo), for which, in experiment [1], the inhibition result was “Active”. Further, the result in experiment [2] was Active.
Regarding `CCOC(=O)[C@]1(N)[C@@H]2C[C@@H]([C@@H](c3cccc(Nc4ccc(N)cc4)c3)C2)[C@@H]1Sc1ccccc1` (relative stereo), in experiment [1], the inhibition entry is “Active”. In addition, the result in experiment [2] was Active.
As for `CCOC(=O)[C@]1(N)[C@@H]2C[C@@H](C[C@H]2c2cccc(Nc3ccc(N)cc3)c2)[C@@H]1Sc1ccccc1` (relative stereo), in experiment [3], the IC50 – broadly, the midpoint of a concentration-inhibition curve – was 2500 nM and the inhibition result is “Dose-dependent effect”. In experiment [4], the inhibition result was “Active”. Besides, the inhibition in experiment [1] turned out to be 75%. Besides, in experiment [2], the result was Active.
With `CCOC(=O)[C@]1(N)[C@@H]2C[C@@H]([C@@H](c3cccc(Nc4ccc(N)cc4)c3)C2)[C@H]1Sc1ccccc1` (relative stereo), the inhibition entry in experiment [1] is “Active”. The outcome in experiment [2] was Active.
On to `CCOC(=O)[C@@]1(N)[C@@H]2C[C@@H](C[C@H]2c2cccc(Nc3ccc(N)cc3)c2)[C@@H]1Sc1ccccc1` (relative stereo), for which, in experiment [1], the inhibition entry was “Active”. Further, the result in experiment [2] was Active.

The values above are taken from ChEMBL document CHEMBL3232906, “2-Amino-3-(phenylsulfanyl)norbornane-2-carboxylate: an appealing scaffold for the design of Rac1-Tiam1 protein-protein interaction inhibitors” (J Med Chem, 2014).
